Assay results pooled from the literature.

N#Cc1cc(NC(=O)[C@H]2c3ccccc3C(=O)N(CC(F)(F)F)[C@@H]2c2cccnc2)ccc1F  NOAEL (general toxicity; beagle dog; oral, multiple doses): 30 mg/kg
N=c1c2c(-c3ccccc3)c(-c3ccccc3)n(Cc3ccccc3)c2ncn1[C@H]1CC[C@H](O)CC1  Vd (male cynomolgus monkey, plasma; intravenous, 0.5 mg/kg, single dose): 1.5 L/kg
C/N=c1\nc(-c2ccccc2)n(-c2ccccc2)s1  efflux ratio (Caco-2; 20 µM, 95 min): 0.962
CC[C@H](C)[C@H](NC(=O)[C@H](CC(C)C)NC(=O)[C@H](Cc1c[nH]c2ccccc12)NC(=O)[C@H](CCC(N)=O)NC(=O)[C@@H](NC(=O)[C@H](Cc1ccccc1)NC(=O)[C@H](C)NC(=O)[C@H](CCCCNC(=O)COCCOCCNC(=O)COCCOCCNC(=O)CC[C@H](NC(=O)CCCCCCCCCCCCCCCCCCC(=O)O)C(=O)O)NC(=O)[C@H](CCC(N)=O)NC(=O)[C@H](C)NC(=O)[C@@H](NC(=O)[C@H](CCCCN)NC(=O)[C@H](CC(=O)O)NC(=O)[C@H](CC(C)C)NC(=O)C(C)(C)NC(=O)[C@@H](NC(=O)[C@H](CO)NC(=O)[C@H](Cc1ccc(O)cc1)NC(=O)[C@H](CC(=O)O)NC(=O)[C@H](CO)NC(=O)[C@@H](NC(=O)[C@H](Cc1ccccc1)NC(=O)[C@@H](NC(=O)CNC(=O)[C@H](CCC(=O)O)NC(=O)C(C)(C)NC(=O)[C@@H](N)Cc1ccc(O)cc1)[C@@H](C)O)[C@@H](C)O)[C@@H](C)CC)[C@@H](C)CC)C(C)C)C(=O)N[C@@H](C)C(=O)NCC(=O)NCC(=O)N1CCC[C@H]1C(=O)N[C@@H](CO)C(=O)N[C@@H](CO)C(=O)NCC(=O)N[C@@H](C)C(=O)N1CCC[C@H]1C(=O)N1CCC[C@H]1C(=O)N1CCC[C@H]1C(=O)N[C@@H](CO)C(N)=O  Cmax (human, plasma; subcutaneous, 4.5 mg, multiple doses, healthy volunteers): 884 ng/mL
C[C@]12CC[C@H](n3ccnc3)CC1=CC[C@@H]1[C@@H]2CC[C@]2(C)C(n3cnc4ccccc43)=CC[C@@H]12.Cl  Tmax (male CD-1 mouse, plasma; oral, 10 mg/kg): 13.3 h
NCC(=O)Nc1ccc(-n2nc(C(F)(F)F)cc2-c2ccc3c(ccc4ccccc43)c2)cc1  Tmax (mouse, plasma; oral, 80 mg/kg, single dose): 10 h
c1cc([C@H]2CC[C@]3(CC2)OO[C@]2(O3)C3CC4CC(C3)CC2C4)ccc1OCCN1CCOCC1  Cmax (human, plasma; oral, 200 mg, patients): 339 ng/mL
Cc1ccccc1C(=O)NN=Cc1ccc(O)c(Br)c1  Tmax (mouse, plasma; intraperitoneal, 1.6 mg/kg): 0.5 h
C=C(C)[C@@H]1CC[C@]2(NCCN3CCS(=O)(=O)CC3)CC[C@]3(C)[C@H](CC[C@@H]4[C@@]5(C)CC=C(C6=CC[C@@](COc7ncccc7C#N)(C(=O)O)CC6)C(C)(C)[C@@H]5CC[C@]43C)[C@@H]12  Cmax (human, plasma; oral, 100 mg, fed): 390 ng/mL
N=C(N)NCCC[C@@H](NC(=O)[C@@H](N)Cc1ccccc1)C(=O)N[C@@H](Cc1ccccc1)C(=O)N[C@@H](CCCCN)C(N)=O  Cmax (human, plasma; subcutaneous, 15 mg, patients): 886 ng/mL
COc1ccc2[nH]cc(CCNc3nccc(Nc4cccc5c4ccn5C)n3)c2c1  Tmax (mouse, plasma; intravenous, 9.5 mg/kg): 0.08 h
CC(=C/C=C/C(C)=C/C(=O)O)/C=C1\CCCc2ccccc21  Cmax (human, plasma; oral, 10 mg, single dose, fasted, healthy volunteers): 55.9 ng/mL
